According to ChEMBL document CHEMBL1125291, “New 8-(trifluoromethyl)-substituted quinolones. The benefits of the 8-fluoro group with reduced phototoxic risk” (1992):
≈ marks a conversion by molar mass, not a printed value. Where “and” joins values, the source holds several entries; their conditions need not be identical. Identical values can stand only once.

Legend:
Staphylococcus aureus [1] = experiment: Minimum inhibitory concentration (MIC) against gram positive bacteria Staphylococcus aureus UC-76.; type: functional; settings: Staphylococcus aureus; read-out: MIC
How it was run: (§1)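 MICs were determined by standard broth microtitration against 11 Gram-positive and Gram-negative organisms, in µg/mL. Values come from duplicate or triplicate experiments and are accurate to ±50%.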

Streptococcus pyogenes [2] = experiment: Minimum inhibitory concentration (MIC) against gram positive bacteria Streptococcus pyogenes C-203.; type: functional; settings: Streptococcus pyogenes; read-out: MIC; how it was run: as §1
[3] = Minimum inhibitory concentration (MIC) against gram negative bacteria Prot. rettgeri M-1771; type: functional; settings: Providencia rettgeri; how it was run: as §1
Streptococcus pneumoniae [4] = experiment: In vivo efficacy (orally) against Streptococcus pneumoniae SV-1 in mouse protection test; type: functional; settings: Streptococcus pneumoniae, po; read-out: PD50
How it was run: (§2)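 Acute lethal systemic infections in female Charles River CD-1 mice. A single dose was given at challenge, orally by gavage or by subcutaneous injection. PD50 (median protective dose, mg/kg) was determined.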

Mus musculus [5] = species: Mus musculus; experiment: Dose required to induce phototoxic reaction in 50% of mice by probit method at different dosage forms.; type: functional
Pseudomonas aeruginosa [6] = experiment: Minimum inhibitory concentration (MIC) against gram negative bacteria Pseudomonas aeruginosa UI-18.; type: functional; settings: Pseudomonas aeruginosa; read-out: MIC; how it was run: as §1
Escherichia coli [7] = experiment: In vivo efficacy in mouse protection test in Escherichia coli Vogel dose administered orally by gavage.; type: functional; settings: Escherichia coli, po; read-out: PD50; how it was run: as §2
[8] = Days of the first positive reaction in […] mice; type: functional, Mus musculus
How it was run: (§3)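 Depilated female CD-1 mice got a single oral (gavage) or subcutaneous dose, then UVA (320–400 nm) exposure for 3 h starting 1 h post-dose. This was repeated for up to 4 consecutive days. Initial doses were 30, 100 and 300 mg/kg. PTD50 was derived by probit. First day of positive reaction and no-effect dose were taken from the raw data.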

Klebsiella pneumoniae = experiment: Minimum inhibitory concentration (MIC) against gram negative bacteria Klebsiella pneumoniae MGH-2.; type: functional; settings: Klebsiella pneumoniae; read-out: MIC; how it was run: as §1
Mus musculus [9] = experiment: Maximum tolerance dose was measured for phototoxic skin reaction by po administration in mice; type: functional; how it was run: as §3
Streptococcus pneumoniae [10] = experiment: In vivo efficacy (s.c.) against Streptococcus pneumoniae SV-1 in mouse protection test; type: functional; settings: Streptococcus pneumoniae, sc; read-out: PD50; how it was run: as §2
Streptococcus pneumoniae [11] = experiment: Minimum inhibitory concentration (MIC) against gram positive bacteria Streptococcus pneumoniae SV-1.; type: functional; settings: Streptococcus pneumoniae; read-out: MIC; how it was run: as §1
Escherichia coli [12] = experiment: In vivo efficacy in mouse protection test in Escherichia coli Vogel administered by subcutaneous injection.; type: functional; settings: Escherichia coli, sc; read-out: PD50; how it was run: as §2
Escherichia coli [13] = experiment: Minimum inhibitory concentration (MIC) against gram negative bacteria Escherichia coli Vogel.; type: functional; settings: Escherichia coli; read-out: MIC; how it was run: as §1
Mus musculus [14] = species: Mus musculus; experiment: Dose which has no effect to induce phototoxic reaction in 50% of mice by probit method.; type: functional
Enterobacter cloacae = experiment: Minimum inhibitory concentration (MIC) against gram negative bacteria Enterobacter cloacae MA-2646.; type: functional
Staphylococcus aureus [15] = experiment: Minimum inhibitory concentration (MIC) against gram positive bacteria Staphylococcus aureus H-228; type: functional; how it was run: as §1
Escherichia coli [16] = experiment: Minimum inhibitory concentration (MIC) against gram negative bacteria Escherichia coli H-560; type: functional; how it was run: as §1
Mus musculus [17] = species: Mus musculus; experiment: Number of mice which show positive phototoxic reaction in 5 mice; type: functional
Enterococcus faecalis = experiment: Minimum inhibitory concentration (MIC) against gram positive bacteria Streptococcus faecalis MGH-2.; type: functional; settings: Enterococcus faecalis; read-out: MIC; how it was run: as §1
Streptococcus pyogenes [18] = experiment: In vivo efficacy (orally) against Streptococcus pyogenes C-203 in mouse protection test; type: functional; settings: Streptococcus pyogenes, po; read-out: PD50; how it was run: as §2
Escherichia coli [19] = experiment: Minimum inhibitory concentration (MIC) against gram negative bacteria Escherichia coli H-560.; type: functional; settings: Escherichia coli; read-out: MIC; how it was run: as §1
Pseudomonas aeruginosa [20] = experiment: In vivo efficacy (s.c.) against Pseudomonas aeruginosa in mouse protection test; type: functional; settings: Pseudomonas aeruginosa, sc; read-out: PD50; how it was run: as §2
[21] = Minimum inhibitory concentration (MIC) against gram negative bacteria Prot. rettgeri M-1771.; type: functional, Providencia rettgeri; settings: Providencia rettgeri; read-out: MIC; how it was run: as §1
Mus musculus [22] = experiment: Maximum tolerance dose was measured for phototoxic skin reaction by po administration; type: functional
Mus musculus [23] = species: Mus musculus; experiment: Days of the first positive reaction in […] mice.; type: functional
How it was run: (§4)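 Phototoxic skin reaction test in depilated female CD-1 mice. A single oral dose (gavage) or subcutaneous dose was given, followed 1 h later by 3 h of UVA exposure (320–400 nm). The regimen was repeated for up to 4 consecutive days, with initial doses of 30, 100 and 300 mg/kg. PTD50 was derived by the probit method. The first day of positive reaction and the no-effect dose were taken from the raw data.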

Pseudomonas aeruginosa [24] = experiment: In vivo efficacy (orally) against Pseudomonas aeruginosa in mouse protection test; type: functional; settings: Pseudomonas aeruginosa, po; read-out: PD50; how it was run: as §2
Streptococcus pyogenes [25] = experiment: In vivo efficacy (s.c.) against Streptococcus pyogenes C-203 in mouse protection test; type: functional; settings: Streptococcus pyogenes, sc; read-out: PD50; how it was run: as §2
Staphylococcus aureus [26] = experiment: Minimum inhibitory concentration (MIC) against gram positive bacteria Staphylococcus aureus H-228.; type: functional; settings: Staphylococcus aureus; read-out: MIC; how it was run: as §1
Mus musculus [27] = species: Mus musculus; experiment: Number of mice which show positive phototoxic reaction.; type: functional; how it was run: as §4
[28] = Number of mice which show positive phototoxic reaction in 5 mice at subcutaneous dose; type: functional, Mus musculus; how it was run: as §3
Mus musculus [29] = experiment: Maximum tolerance dose was measured for phototoxic skin reaction by sc administration; type: functional; how it was run: as §3
[30] = Number of mice which show positive phototoxic reaction in 5 mice at peroral dose; type: functional, Mus musculus; how it was run: as §3

SMILES	MIC (Staphylococcus aureus [1]) [µg/mL]	MIC (Streptococcus pyogenes [2]) [µg/mL]	ED50 (Streptococcus pneumoniae [4]) [mg/kg]	PTD50 (Mus musculus [5])	MIC (Pseudomonas aeruginosa [6]) [µg/mL]	ED50 (Escherichia coli [7]) [mg/kg]	MIC (Klebsiella pneumoniae) [µg/mL]	ED50 (Streptococcus pneumoniae [10]) [mg/kg]	MIC (Streptococcus pneumoniae [11]) [µg/mL]	ED50 (Escherichia coli [12]) [mg/kg]	MIC (Escherichia coli [13]) [µg/mL]	No effect dose (Mus musculus [14])	MIC (Enterobacter cloacae) [µg/mL]	MIC (Enterococcus faecalis) [µg/mL]	ED50 (Streptococcus pyogenes [18]) [mg/kg]	MIC (Escherichia coli [19]) [µg/mL]	MIC [21] [µg/mL]	MTD (Mus musculus [22]) [mg/kg]	ED50 (Streptococcus pyogenes [25]) [mg/kg]	MIC (Staphylococcus aureus [26]) [µg/mL]	further results
O=C(O)c1cn(C2CC2)c2c(C(F)(F)F)c(N3CCNCC3)c(F)cc2c1=O	0.1 (≈ 0.25 µM)	0.4 (≈ 1 µM)	75	>100 mg/kg	1.6 (≈ 4.01 µM)	1.8	0.1 (≈ 0.25 µM)	26	0.4 (≈ 1 µM)	0.9	0.05 (≈ 0.125 µM)	100 mg/kg	0.05 (≈ 0.125 µM)	0.4 (≈ 1 µM)	–	–	–	–	–	–	MIC [3]: 0.2 µg/mL (≈ 0.501 µM); Day of first positve reaction [8]: 0; MTD (Mus musculus [9]): 100 mg/kg; MIC (Staphylococcus aureus [15]): 0.4 µg/mL (≈ 1 µM); MIC (Escherichia coli [16]): 0.05 µg/mL (≈ 0.125 µM); No. of pos rxns (Mus musculus [17]): 0
NC1CCN(c2cc3c(cc2F)c(=O)c(C(=O)O)cn3C2CC2)C1 (stereo not drawn)	0.025 (≈ 0.0754 µM)	0.1 (≈ 0.302 µM)	> 100	>300 mg/kg	0.1 (≈ 0.302 µM)	3.4	0.05 (≈ 0.151 µM)	23	0.05 (≈ 0.151 µM)	0.5	0.05 (≈ 0.151 µM)	300 mg/kg	0.025 (≈ 0.0754 µM)	0.1 (≈ 0.302 µM)	97	0.006 (≈ 0.0181 µM)	0.1 (≈ 0.302 µM)	300	11	0.1 (≈ 0.302 µM)	ED50 (Pseudomonas aeruginosa [20]): 5.4 mg/kg; Day of first positve reaction (Mus musculus [23]): 0; ED50 (Pseudomonas aeruginosa [24]): 49 mg/kg; No. of pos rxns (Mus musculus [17]): 0
NC1CCCN(c2c(F)cc3c(=O)c(C(=O)O)cn(C4CC4)c3c2C(F)(F)F)C1 (stereo not drawn)	0.025 (≈ 0.0605 µM)	0.2 (≈ 0.484 µM)	–	>100 mg/kg	1.6 (≈ 3.87 µM)	11.8	0.2 (≈ 0.484 µM)	–	0.2 (≈ 0.484 µM)	3.2	0.1 (≈ 0.242 µM)	100 mg/kg	0.1 (≈ 0.242 µM)	0.2 (≈ 0.484 µM)	35	0.1 (≈ 0.242 µM)	0.4 (≈ 0.968 µM)	100	12	0.2 (≈ 0.484 µM)	No. of pos rxns (Mus musculus [27]): 0; Day of first positve reaction (Mus musculus [23]): 0
CCn1cc(C(=O)O)c(=O)c2cc(F)c(N3CCNCC3)cc21 [NORFLOXACIN]	0.05 (≈ 0.157 µM)	0.8 (≈ 2.51 µM)	> 100	>300 mg/kg and 172 mg/kg	0.2 (≈ 0.626 µM)	4	0.05 (≈ 0.157 µM)	150	1.6 (≈ 5.01 µM)	0.6	0.025 (≈ 0.0783 µM)	300 mg/kg and 100 mg/kg	0.1 (≈ 0.313 µM)	1.6 (≈ 5.01 µM)	> 100	0.1 (≈ 0.313 µM)	0.025 (≈ 0.0783 µM)	300	45	0.8 (≈ 2.51 µM)	No. of pos rxns [28]: 5; ED50 (Pseudomonas aeruginosa [20]): 11 mg/kg; ED50 (Pseudomonas aeruginosa [24]): 76 mg/kg; MTD (Mus musculus [29]): 300 mg/kg; No. of pos rxns [30]: 0
CCNCC1CCN(c2c(F)cc3c(=O)c(C(=O)O)cn(C4CC4)c3c2C(F)(F)F)C1 (stereo not drawn)	0.013 (≈ 0.0295 µM)	0.05 (≈ 0.113 µM)	1.4	>100 mg/kg	6.3 (≈ 14.3 µM)	5.3	0.8 (≈ 1.81 µM)	0.9	0.05 (≈ 0.113 µM)	1.7	0.4 (≈ 0.906 µM)	100 mg/kg	0.4 (≈ 0.906 µM)	0.1 (≈ 0.227 µM)	1.6	0.2 (≈ 0.453 µM)	1.6 (≈ 3.62 µM)	100	1.1	0.05 (≈ 0.113 µM)	ED50 (Pseudomonas aeruginosa [20]): 46 mg/kg; Day of first positve reaction (Mus musculus [23]): 0; ED50 (Pseudomonas aeruginosa [24]): 93 mg/kg; No. of pos rxns (Mus musculus [17]): 0
